In ChEMBL document CHEMBL4138103, “Discovery of efficient stimulators for adult hippocampal neurogenesis based on scaffolds in dragon's blood” (Eur J Med Chem, 2017):
Activity calls are given as the source filed them. No cut-off for these calls is given here.

Assays:
[1] = Cytotoxicity against human SH-SY5Y cells assessed as cell survival at 100 uM after 24 hrs by MTT assay relative to control; type: cell-based; conditions: read-out: Survival
Outline: (§1)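 SH-SY5Y human neuroblastoma cells seeded at 5 × 10⁴ cells/mL, incubated 24 h at 37 °C, then exposed to compounds at final concentrations of […] for 24 h. MTT added for a further 4 h at 37 °C. Absorbance read at 570 nm and reported as percent viability. Five parallel samples per condition.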

[2] = Cytotoxicity against human SH-SY5Y cells assessed as cell survival at 500 uM after 24 hrs by MTT assay relative to control; type: cell-based; conditions: read-out: Survival; outline: as §1
[3] = Cytotoxicity against human SH-SY5Y cells assessed as cell survival at 1000 uM after 24 hrs by MTT assay relative to control; type: cell-based; conditions: read-out: Survival; outline: as §1
[4] = test system: Rattus norvegicus; assay: In vivo neurogenic activity in Sprague-Dawley rat neural progenitor cells at 4 mg/kg, ip qd pretreated for 28 days followed by BrdU addition at 2 hrs interval for twice on day 29 measured after 24 hrs by BrdU incorporation assay relative to control; type: functional
Outline: (§2)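 Male SD rats aged 10 weeks, acclimatized 7 days (11 weeks old at start), dosed ip once daily for 28 days with compound in soybean oil containing 10% ethanol; vehicle group received 10% ethanol in oil. On day 29, BrdU in saline given twice at 100 mg/kg, 2 h apart. Rats sacrificed 24 h after the last BrdU. BrdU+ cells in SGZ-GCL counted by DAB immunostaining of 30 µm cryosections; n = 8; mean ± SEM.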

[5] = test system: Rattus norvegicus; assay: In vivo neurogenic activity in Sprague-Dawley rat neural progenitor cells at 2.2 mg/kg, ip qd pretreated for 28 days followed by BrdU addition at 2 hrs interval for twice on day 29 measured after 24 hrs by BrdU incorporation assay; type: functional, organism-based; outline: as §2

Compound	viability at 24 h, 100 µM [1] [%]	viability at 24 h, 500 µM [2] [%]	viability at 24 h, 1000 µM [3] [%]	Activity [4]	Activity [5]
COc1ccccc1/C=C/c1ccc2c(c1)OCO2	36.1	33.6	23.6	–	–
CN(C)c1ccc(/C=C/c2ccc3c(c2)OCO3)cc1	83.3	51.2	52.6	Active	–
O=C(Nc1ccc(/C=C/c2ccc3c(c2)OCO3)cc1)c1cccs1	62.5	54.4	49.1	Active	–
COc1ccc(C#Cc2cc(C)cc(C)c2)cc1	54.2	24.3	22.1	–	–
CC(=O)Nc1ccc(/C=C/C(=O)c2ccc3c(c2)OCO3)cc1	6.71	2.78	4.69	–	–
Nc1ccc(/C=C/c2cccc(OC(F)(F)F)c2)cc1	51.8	31.9	26.9	–	–
COc1cc(/C=C/c2ccc3c(c2)OCO3)cc(OC)c1	74	60.9	45.7	–	–
COc1ccc(/C=C/c2ccc(NC(C)=O)cc2)cc1	70	52.2	40.7	–	inactive
C(#Cc1cccs1)c1ccc2c(c1)OCO2	43.9	27.5	17.7	–	–
CC(=O)c1ccc(/C=C/c2ccc(O)cc2)cc1	94.4	59.2	24.6	–	–
COc1ccc(/C=C/C(=O)c2ccc3c(c2)OCO3)cc1O	44.7	22.2	17.1	–	–
COc1ccc(C(=O)/C=C/c2ccc3c(c2)OCO3)c(O)c1	90.4	59.9	49.3	–	–
CC(=O)c1ccc(/C=C/c2ccc3c(c2)OCO3)cc1	70.3	63.5	53.9	–	–
CC(=O)Oc1ccc(/C=C/c2cc(C)cc(C)c2)cc1	3.24	2.8	18.4	–	–
COc1ccc(/C=C/c2ccc3c(c2)OCO3)cc1	76.1	69.6	62.8	Active	–
COc1ccc(/C=C/c2ccc(NC(C)=O)c(F)c2)cc1	14.2	1.52	0.69	–	–
COc1ccc(/C=C/c2ccc(Cl)cc2)cc1OC	57.3	51.6	56.4	–	–
COc1cc(/C=C/C(=O)c2ccc(O)cc2)cc(OC)c1	5.64	3.53	2.57	–	–
Cc1ccc(C#Cc2ccc3c(c2)OCO3)cc1	51.9	24.8	23.7	–	–

Compound	viability at 24 h, 100 µM [1] [%]	viability at 24 h, 500 µM [2] [%]	viability at 24 h, 1000 µM [3] [%]	Activity [4]	Activity [5]
COc1ccc(C(=O)/C=C/c2ccc(O)c(OC)c2)cc1	13.3	39.8	165	–	–
COc1cccc(/C=C/c2ccc3c(c2)OCO3)c1	72.5	52.7	32	–	–
COc1cccc(/C=C/c2ccc(NC(C)=O)cc2)c1	44.5	26.1	11.9	–	–
CN(C)c1ccc(/C=C/C(=O)c2ccc3c(c2)OCO3)cc1	49.8	40.2	23.7	–	–
COc1ccc(C#Cc2ccc(OC)c(OC)c2)cc1	94.1	78.9	65.5	–	–
COc1ccc(/C=C/c2cccc(OC(F)(F)F)c2)cc1	40.2	40.5	38.7	–	–
COc1cc(/C=C/C(=O)c2ccc3c(c2)OCO3)ccc1O	16.3	25.2	26.2	–	–
COc1cc(/C=C/c2ccc(O)cc2)cc(OC)c1 [PTEROSTILBENE]	-0.58	32.7	51.4	Active	–
COc1ccc(/C=C/c2ccc(O)cc2)cc1OC	56.8	44.1	35.3	–	–
N#Cc1ccc(/C=C/c2ccc3c(c2)OCO3)cc1	110	43.7	36.1	Active	–
Oc1ccc(/C=C/c2cc(F)cc(F)c2)cc1	-13.6	-11	-7.78	–	–
Oc1ccc(/C=C/c2cc(C(F)(F)F)cc(C(F)(F)F)c2)cc1	-4.81	-0.07	-3.86	–	–
C(=C\c1ccc2c(c1)OCO2)/c1ccc(OCc2ccccc2)cc1	67.3	72.7	80.6	–	–
Oc1ccc(/C=C/c2ccc(Cl)cc2)cc1O	107	69.2	38.5	–	–
Cc1cc(C)cc(/C=C/c2ccc(O)cc2)c1	7.31	1.84	2.88	–	–
N#Cc1cccc(/C=C/c2ccc(O)cc2)c1	20.9	16.9	14.9	–	–
COc1ccc2c(c1)OC(c1ccc3c(c1)OCO3)CC2=O (centres undefined)	73.2	44.8	27.3	–	–
COc1ccc(C#Cc2cc(C(F)(F)F)cc(C(F)(F)F)c2)cc1	28.6	20.9	18.3	–	–
Cc1ccc(C#Cc2ccc(OCc3ccccc3)cc2)cc1	94.2	72.5	68	–	–

Compound	viability at 24 h, 100 µM [1] [%]	viability at 24 h, 500 µM [2] [%]	viability at 24 h, 1000 µM [3] [%]	Activity [4]	Activity [5]
CCOc1ccc(C#Cc2ccc3c(c2)OCO3)cc1	56.5	41	38.1	inactive	–
CC(=O)Nc1ccc(/C=C/c2ccc3c(c2)OCO3)cc1F	86.7	82	75.1	Active	–
COc1cc(/C=C/c2ccc(O)cc2)cc(OC)c1OC	27.5	25.9	21.2	–	–
COc1ccc(/C=C/c2cccc(C#N)c2)cc1	66.3	67	48.3	–	–
CC(=O)Nc1ccc(C#Cc2ccc3c(c2)OCO3)cc1	63.2	51.3	35.2	inactive	–
CCCCCc1ccc(C#Cc2ccc(OCc3ccccc3)cc2)cc1	62.6	51.3	49	–	–
Oc1ccc(/C=C/c2cccc(OC(F)(F)F)c2)cc1	77.1	55.4	5.06	–	–
COc1cc(/C=C/c2ccc(NC(C)=O)cc2)cc(OC)c1	54.5	48.5	45.2	Active	–
Oc1ccc(/C=C/c2ccc3c(c2)OCCO3)cc1	2.8	2	-0.08	–	–
CC(=O)Nc1cccc(/C=C/c2ccc3c(c2)OCO3)c1	20.9	7.78	2.7	–	–
CCCC(=O)Nc1ccc(/C=C/c2ccc3c(c2)OCO3)cc1	58.8	40.7	33.3	Active	–
O=C(Nc1ccc(/C=C/c2ccc3c(c2)OCO3)cc1)C(F)(F)F	75.2	53.4	41.5	inactive	–
CCCCCOc1ccc(C#Cc2ccc3c(c2)OCO3)cc1	69.8	22.9	15.3	–	–
C(=C\c1ccc2c(c1)OCO2)/c1ccncc1	8.43	4.26	3.56	–	–
C(#Cc1ccc2c(c1)OCO2)c1ccsc1	46.2	32.9	21	–	–
Nc1ccc(/C=C/c2ccc3c(c2)OCO3)cc1	47.6	39.1	32.2	–	–
CC(=O)N(C)c1ccc(/C=C/c2ccc3c(c2)OCO3)cc1	50.4	15.8	5.89	inactive	–
COc1ccc(/C=C/c2ccc(N)c(F)c2)cc1	80	65.1	47.8	–	–
COc1ccc(/C=C/c2ccc(N)cc2)cc1OC	53.7	51.7	50.4	–	–
